This note sets out measurements from ChEMBL document CHEMBL2321674, “Design, synthesis and biological evaluation of sulfur-containing 1,1-bisphosphonic acids as antiparasitic agents” (Eur J Med Chem, 2013).

Where only a bound is given, the exact number is not on record here.

By IC50 is commonly meant the concentration at which inhibition is half-maximal.

In one data set the test system is Vero. Briefly: Cytotoxicity against african green monkey Vero cells assessed as cell viability at 25 uM. The conditions noted are these: chlorocebus sabaeus. Type of data set: cell-based.
The next data set has as its system Trypanosoma cruzi. As to the kind of experiment: Antiparasitic activity against Trypanosoma cruzi amastigotes infected in gamma-irradiated vero cells assessed as growth inhibition measured after 3 days by fluorescence assay. In kind it is functional. To be noted: light or radiation study, 72 h, read-out: ED50 (the source's name).
In the next data set the test system is Toxoplasma gondii. As to the kind of experiment: Antiparasitic activity against Toxoplasma gondii tachyzoite expressing red fluorescence protein assessed as growth inhibition by fluorescence plate reader. Type of data set: functional. The conditions noted are these: read-out: ED50 (the source's name). An outline of the steps:
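T. gondii tachyzoites expressing red fluorescent protein, filtered (3 μm) and needle-passed, inoculated at 10^4/well onto confluent hTerT monolayers in DMEM-HG with 1% FBS, 2 mM glutamine, 1 mM pyruvate, serial drug dilutions; 37 °C, 5% CO2, fluorescence read daily from bottom (ex 510/em 540 nm).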

For data set [1], the target named is T1, Farnesyl diphosphate synthase (Toxoplasma gondii, UniProt Q197X6).
T1 sequence (Q197X6 whole entry): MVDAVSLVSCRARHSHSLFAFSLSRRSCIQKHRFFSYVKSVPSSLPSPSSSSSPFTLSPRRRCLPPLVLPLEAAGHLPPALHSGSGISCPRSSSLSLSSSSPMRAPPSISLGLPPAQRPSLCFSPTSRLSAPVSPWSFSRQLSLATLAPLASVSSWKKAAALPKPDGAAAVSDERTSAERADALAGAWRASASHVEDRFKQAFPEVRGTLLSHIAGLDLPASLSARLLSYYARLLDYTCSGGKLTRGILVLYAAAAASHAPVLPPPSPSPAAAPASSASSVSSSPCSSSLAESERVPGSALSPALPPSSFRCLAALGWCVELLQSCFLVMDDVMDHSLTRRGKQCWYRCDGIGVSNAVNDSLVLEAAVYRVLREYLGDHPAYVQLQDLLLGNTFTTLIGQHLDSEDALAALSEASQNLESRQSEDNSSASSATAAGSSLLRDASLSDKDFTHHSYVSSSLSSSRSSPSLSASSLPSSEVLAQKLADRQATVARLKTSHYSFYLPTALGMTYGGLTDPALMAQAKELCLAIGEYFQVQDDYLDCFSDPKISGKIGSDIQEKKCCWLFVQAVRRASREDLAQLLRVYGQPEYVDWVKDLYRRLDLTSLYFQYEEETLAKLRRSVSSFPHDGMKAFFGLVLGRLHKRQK
Briefly: Inhibition of Toxoplasma gondii farnesyl diphosphate synthase assessed as incorporation of [4-14C]IPP measured at 37 degC.

In data set [2] the target is T2, Farnesyl diphosphate synthase (Trypanosoma cruzi, UniProt Q8WS26).
T2 sequence (Q8WS26 whole entry): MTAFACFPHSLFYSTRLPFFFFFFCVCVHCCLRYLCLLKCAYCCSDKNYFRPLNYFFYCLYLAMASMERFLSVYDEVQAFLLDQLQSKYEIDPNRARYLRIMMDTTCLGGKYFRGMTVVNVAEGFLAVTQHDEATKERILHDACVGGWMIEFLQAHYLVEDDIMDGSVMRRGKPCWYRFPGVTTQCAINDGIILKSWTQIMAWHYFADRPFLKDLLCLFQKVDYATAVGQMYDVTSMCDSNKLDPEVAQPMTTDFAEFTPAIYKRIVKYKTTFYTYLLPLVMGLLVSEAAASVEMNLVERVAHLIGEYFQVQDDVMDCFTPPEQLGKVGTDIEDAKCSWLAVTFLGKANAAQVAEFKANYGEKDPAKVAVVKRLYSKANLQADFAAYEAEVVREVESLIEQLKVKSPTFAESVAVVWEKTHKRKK
Briefly: Inhibition of Trypanosoma cruzi farnesyl diphosphate synthase assessed as incorporation of [4-14C]IPP measured at 37 degC.

The nature of data set [3]: Cytotoxicity against hTerT cells assessed as growth inhibition measured at > 200 uM after 3 to 4 days by Alamar Blue assay. To be noted: human. In kind it is cell-based. An outline of the steps:
(§1)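 Non-irradiated confluent hTERT cells in phenol-red-free high-glucose DMEM with 10% Cosmic Calf Serum, washed, serial drug dilutions in quadruplicate, 35 °C, 7% CO2 for 3–4 days. AlamarBlue at 10% of culture volume, 6 h at 35 °C, absorbance at 570 and 600 nm. Percent growth inhibition = 100 minus percent reduction difference versus untreated control; DMSO as toxicity control.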
(Alamar Blue is a resazurin reagent that responds to reducing activity.)

The nature of data set [4]: Cytotoxicity against hTerT cells assessed as growth inhibition measured at > 1000 uM after 3 to 4 days by Alamar Blue assay. In kind it is cell-based. The conditions noted are these: human. In short, it runs like this:
as §1

The nature of data set [5]: Cytotoxicity against hTerT cells assessed as growth inhibition measured at >= 500 uM after 3 to 4 days by Alamar Blue assay. Type of data set: cell-based. To be noted: human. An outline of the steps:
as §1

As to `CCCSCC(P(=O)(O)O)P(=O)(O)O`, the Activity result in the data set with Vero is “Non-toxic”. Further, the EC50 in the data set with Trypanosoma cruzi was > 20 µM; in the data set on Toxoplasma gondii, > 10 µM. For the same compound, the figures for the IC50 in data set [1] and in data set [2] were 0.066 µM and 0.925 µM, respectively.
The corresponding values for `CCCCCCCCCC[S+]([O-])CC(P(=O)(O)O)P(=O)(O)O` (stereo not drawn) are “Non-toxic”, > 20 µM, 7.6 µM, > 10 µM and > 10 µM.
For `CCCCCS(=O)(=O)CC(P(=O)(O)O)P(=O)(O)O` the same measures were “Non-toxic”, > 20 µM, > 10 µM, > 10 µM and > 10 µM.
For `CCCCCCCC[S+](C)CC(P(=O)(O)O)P(=O)(O)O.F[B-](F)(F)F` (stereo not drawn) the same measures were “Non-toxic”, > 20 µM, 7 µM, 0.013 µM and 0.04 µM.
Take `CCCCCC(C)NCC(P(=O)(O)O)P(=O)(O)O` (stereo not drawn): the Activity result in the data set on Vero is reported as “Non-toxic”. Moreover, the EC50 is > 20 µM in the data set with Trypanosoma cruzi and 11.4 µM with Toxoplasma gondii. The IC50 in data set [1] is < 1 µM; in data set [2], > 10 µM.
The corresponding values for `CCCCCCCNCC(O)(P(=O)(O)O)P(=O)(O)O` are “Non-toxic”, > 20 µM, > 10 µM, > 1 µM and > 10 µM.
Take `CCSCC(P(=O)(O)O)P(=O)(O)O`: the Activity entry in the data set on Vero is listed as “Non-toxic”. The EC50 in the data set with Trypanosoma cruzi was > 20 µM; with Toxoplasma gondii, > 10 µM. The IC50 in data set [1] amounted to 1.83 µM; in data set [2] it was 0.627 µM.
The corresponding values for `CCCCSCC(P(=O)(O)O)P(=O)(O)O` are “Non-toxic”, > 20 µM, > 10 µM, 0.048 µM and 0.789 µM.
In the case of `CCCCCSCC(P(=O)(O)O)P(=O)(O)O`, in the data set on Vero, the Activity entry is given as “Non-toxic”. The EC50 in the data set with Trypanosoma cruzi is > 20 µM; in the data set on Toxoplasma gondii, > 10 µM. Further, the results for the IC50 in data set [1] and in data set [2] were 0.11 µM and > 10 µM, respectively.
With `CCCCCCSCC(P(=O)(O)O)P(=O)(O)O`, the Activity result in the data set with Vero is “Non-toxic”. For the same compound, the EC50 with Trypanosoma cruzi is > 20 µM; with Toxoplasma gondii, 6.5 µM. Moreover, the figures for the half-maximal inhibitory concentration (IC50) in data set [1] and in data set [2] were 0.307 µM and > 10 µM, respectively.
As for `CCCCCCCSCC(P(=O)(O)O)P(=O)(O)O`, the Activity entry (in the data set with Vero; in data set [3]) was “Non-toxic” each time. Moreover, the EC50 was > 20 µM in the data set on Trypanosoma cruzi and 0.97 µM in the data set with Toxoplasma gondii. Further, the IC50 in data set [1] was 0.069 µM; in data set [2] it was > 10 µM.
In the case of `CCCCCCCCSCC(P(=O)(O)O)P(=O)(O)O`, the Activity result (in the data set on Vero; in data set [4]) was “Non-toxic” each time. For the same compound, the EC50 with Trypanosoma cruzi turned out to be 15.8 µM; in the data set with Toxoplasma gondii, 2.6 µM. The IC50 in data set [1] is 0.024 µM; in data set [2], 6.39 µM.
As for `CCCCCCCCCSCC(P(=O)(O)O)P(=O)(O)O`, the Activity result (in the data set with Vero; in data set [5]) was “Non-toxic” each time. Also, the EC50 is 12.8 µM with Trypanosoma cruzi and 1.2 µM in the data set with Toxoplasma gondii. The figures for the half-inhibitory concentration (IC50) in data set [1] and in data set [2] were 0.025 µM and 1.7 µM, respectively.
`CCCCCCCCCCSCC(P(=O)(O)O)P(=O)(O)O`: the Activity result (in the data set with Vero; in data set [3]) was “Non-toxic” throughout. The EC50 was > 20 µM with Trypanosoma cruzi and 1.8 µM with Toxoplasma gondii. Also, the IC50 turned out to be 0.021 µM in data set [1] and 0.097 µM in data set [2].
Consider `CCCC[S+]([O-])CC(P(=O)(O)O)P(=O)(O)O` (stereo not drawn), for which the Activity entry with Vero was “Non-toxic”. Moreover, the EC50 in the data set with Trypanosoma cruzi was > 20 µM; in the data set on Toxoplasma gondii, > 10 µM. Besides, the IC50 in data set [1] and in data set [2] was > 10 µM in each case.
Regarding `CCCCC[S+]([O-])CC(P(=O)(O)O)P(=O)(O)O` (stereo not drawn), the Activity entry with Vero is on record as “Non-toxic”. For the same compound, the results for the EC50 in the data set on Trypanosoma cruzi and in the data set with Toxoplasma gondii were > 20 µM and > 10 µM, respectively. Also, the IC50 in data set [1] and in data set [2] was > 10 µM throughout.
With `CCCCCC[S+]([O-])CC(P(=O)(O)O)P(=O)(O)O` (stereo not drawn), the Activity result in the data set with Vero is recorded as “Non-toxic”. Further, the EC50 in the data set on Trypanosoma cruzi was > 20 µM; in the data set on Toxoplasma gondii, > 10 µM. In addition, the IC50 in data set [1] and in data set [2] was > 10 µM in each case.
On to `CCCCCCC[S+]([O-])CC(P(=O)(O)O)P(=O)(O)O` (stereo not drawn), for which the Activity result in the data set on Vero is “Non-toxic”. Moreover, the EC50 was > 20 µM in the data set with Trypanosoma cruzi and 5 µM in the data set on Toxoplasma gondii. The IC50 in data set [1] is 0.009 µM; in data set [2], > 10 µM.
For `CCCCCCCC[S+]([O-])CC(P(=O)(O)O)P(=O)(O)O` (stereo not drawn), the Activity entry with Vero was “Non-toxic”. Further, the figures for the EC50 with Trypanosoma cruzi and in the data set with Toxoplasma gondii were > 20 µM and 3 µM, respectively. In addition, the IC50 is 0.016 µM in data set [1] and > 10 µM in data set [2].
`CCCCCCCCC[S+]([O-])CC(P(=O)(O)O)P(=O)(O)O` (stereo not drawn): the Activity entry (in the data set with Vero; in data set [4]) was “Non-toxic” in each case. In addition, the values for the EC50 in the data set on Trypanosoma cruzi and in the data set with Toxoplasma gondii were 19.4 µM and 1.4 µM, respectively. For the same compound, the IC50 is 0.056 µM in data set [1] and > 10 µM in data set [2].
On to `O=C(Cn1ccnc1[N+](=O)[O-])NCc1ccccc1` [BENZNIDAZOLE], for which the EC50 in the data set on Trypanosoma cruzi stood at 1.7 µM.
Regarding `O=P(O)(O)C(O)(Cc1cccnc1)P(=O)(O)O` [RISEDRONIC ACID], the EC50 came to 55 µM in the data set with Trypanosoma cruzi and 2.4 µM in the data set with Toxoplasma gondii.
